Activity and IC50 data for 13 compounds are collected here from ChEMBL document CHEMBL6177917, “Synthesis and evaluation of tetrahydropyrrolo[1,2-a]quinolin-1(2H)-ones as new tubulin polymerization inhibitors” (RSC Med Chem, 2025).

The source made the active and inactive calls. The calls are words filed in the database; no cut-off is given here. Some results are limits rather than exact numbers.

Data set [1] relates to A549. Kind of data set: Induction of mitotic arrest in human A549 cells assessed as increase in mitotic index at > 200 uM measured for 12 hrs by phase contrast microscopic analysis. Type of data set: functional, cell-based.
Data set [2] deals with A549. Kind of data set: Induction of cell cycle arrest in human A549 cells assessed as accumulation of cells at G2/M phase at > 22 uM incubated for 24 hrs by PI staining based flow cytometric analysis. The data set is classed as functional. The gist of the method: (§1)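 A549 cells were grown 48 h, then given compound or DMSO for 24 h, with nocodazole as control. Cells were fixed in 70% ice-cold ethanol overnight and stained with 30 μg/mL propidium iodide. DNA content was read by flow cytometry, with linear gates for G0/G1, S and G2/M. Mean ± s.d. of 2–3 independent experiments; G2/M versus DMSO tested by Dunnett's test.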
(Flow cytometry measures light scatter and fluorescence of single cells or particles in a stream.)

Data set [3] concerns HeLa. Kind of data set: Induction of mitotic arrest in human HeLa cells assessed as increase in mitotic index at > 200 uM measured for 12 hrs by phase contrast microscopic analysis. Type of data set: functional, cell-based.
The test system of data set [4] is HeLa. Kind of data set: Induction of mitotic arrest in human HeLa cells assessed as increase in mitotic index at > 50 uM measured for 12 hrs by phase contrast microscopic analysis. The data set is classed as functional, cell-based.
The subject of data set [5] is A549. Kind of data set: Induction of mitotic arrest in human A549 cells assessed as increase in mitotic index at > 50 uM measured for 12 hrs by phase contrast microscopic analysis. The data set is classed as functional, cell-based.
Data set [6] has as its system A549. Kind of data set: Cytotoxicity against human A549 cells assessed as reduction in cell proliferation incubated for 72 hrs by MTT assay. The data set is classed as toxicity, cell-based. Particulars: a549, 72 h. In outline: (§2)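 Cells were seeded at 2500 per well in DMEM/F12 and left 24 h at 37 °C in 5% CO2 before treatment. Compounds came from DMSO stocks and were given at final 100–0.045 μM, eight dilutions, in triplicate, for 72 h. MTT (up to 0.5 mg/mL) was then added for 1.5 h and formazan dissolved in DMSO was read at 565 nm. Signal was normalized to untreated cells and IC50 calculated.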

The subject of data set [7] is MCF7. Kind of data set: Induction of mitotic arrest in human MCF7 cells assessed as increase in mitotic index at > 200 uM measured for 12 hrs by phase contrast microscopic analysis. Type of data set: functional, cell-based.
For data set [8], the system named is A549. Kind of data set: Induction of cell cycle arrest in human A549 cells assessed as accumulation of cells at G2/M phase at 66 uM incubated for 24 hrs by PI staining based flow cytometric analysis. Type of data set: functional. In outline: as §1
Data set [9] relates to MCF7. Kind of data set: Induction of mitotic arrest in human MCF7 cells assessed as increase in mitotic index at > 50 uM measured for 12 hrs by phase contrast microscopic analysis. The data set is classed as functional, cell-based.
The target in data set [10] is T1, Tubulin (Homo sapiens) (UniProt P68371+Q9H4B7+P0DPH7+P68366+Q13509+Q71U36+P04350+Q3ZCM7+P07437+P68363+Q9BQE3+Q6PEY2+Q13885+Q9BVA1+Q9BUF5). Kind of data set: Destabilization of microtubule network (unknown origin) assessed as decrease in catastrophes frequency measured for 30 min by differential interference contrast microscopic analysis.
In data set [11] the target is T1, Tubulin (Homo sapiens). Kind of data set: Destabilization of microtubule network (unknown origin) assessed as reduction in microtubule growth rate measured for 30 min by differential interference contrast microscopic analysis.
The subject of data set [12] is A549. Kind of data set: Induction of cell cycle arrest in human A549 cells assessed as accumulation of cells at G2/M phase incubated for 24 hrs by PI staining based flow cytometry analysis. Type of data set: functional. The conditions noted are these: for IC50: A549, 24 h. In outline:
as §1

Data set [13] relates to Tubulin (Bos taurus). Kind of data set: Destabilization of microtubule network of purified bovine brain tubulin in vitro assessed as decrease in microtubule growth rate at 25 uM measured for 30 min by differential interference contrast microscopic analysis relative to control. Details: scale not given: the % may be the effect or the level left.
The test system of data set [14] is Tubulin (Bos taurus). Kind of data set: Displacement of CPZ from tubulin (bovine brain) assessed as decrease in fluorescence intensity incubated for 1 hr by fluorescence based analysis. The conditions noted are these: dose 100.0 µM.
Data set [15] is described as follows: Cytotoxicity against HEK293T cells assessed as reduction in cell proliferation incubated for 72 hrs by MTT assay. Type of data set: toxicity, cell-based, HEK293. The conditions noted are these: human. The gist of the method:
as §2
Background: Tetrazolium assays rely on reduction of a dye to a coloured formazan, in cell work by metabolically active cells.

In data set [16] the test system is A549. Kind of data set: Induction of cell cycle arrest in human A549 cells assessed as accumulation of cells at S phase incubated for 24 hrs by PI staining based flow cytometry analysis. Type of data set: functional. Particulars: dose <= 64.0 µM. The gist of the method:
as §1

Data set [17] has as its system A549. Kind of data set: Induction of cell cycle arrest in human A549 cells assessed as accumulation of cells at G0/G1 phase incubated for 24 hrs by PI staining based flow cytometry analysis. The conditions noted are these: dose <= 64.0 µM. Type of data set: functional. The gist of the method:
as §1

Data set [18] deals with Tubulin (Bos taurus). Kind of data set: Destabilization of microtubule network of purified bovine brain tubulin in vitro assessed as decrease in catastrophes frequency at 25 uM measured for 30 min by differential interference contrast microscopic analysis.
Data set [19] concerns A549. Kind of data set: Induction of cell cycle arrest in human A549 cells assessed as accumulation of cells at G2/M phase at 116 uM incubated for 24 hrs by PI staining based flow cytometric analysis. Type of data set: functional. The gist of the method: as §1
The test system of data set [20] is A549. Kind of data set: Induction of cell cycle arrest in human A549 cells assessed as accumulation of cells at G2/M phase at 200 uM incubated for 24 hrs by PI staining based flow cytometric analysis. The data set is classed as functional. In outline:
as §1

The target in data set [21] is T1, Tubulin (Homo sapiens). Kind of data set: Destabilization of microtubule network (unknown origin) assessed as effect on microtubule growth rate measured for 30 min by differential interference contrast microscopic analysis.
Data set [22] has as its system A549. Kind of data set: Induction of cell cycle arrest in human A549 cells assessed as accumulation of cells at G2/M phase up to 200 uM incubated for 24 hrs by PI staining based flow cytometric analysis. Type of data set: functional. The gist of the method: as §1

In the case of `O=C1CC[C@@H]2C[C@H](c3ccccc3)c3ccccc3N12` (racemic), the outcome in [1], in [2], in [3], in data set [4], in data set [5] and in data set [7] was Active. In addition, the outcome in data set [8], in data set [9], in data set [10] and in data set [11] was Active. Further, the Activity entry in data set [6] was “Toxic”. In addition, in [12], the half-inhibitory concentration (IC50) amounted to 22 µM.
Turning to `O=C1CC[C@@H]2C[C@H](c3cccc(O)c3)c3ccccc3N12` (racemic), the Activity in [13] is more than 50%; in data set [16], “Dose-dependent-effect”; in [17], “Dose-dependent-effect”; in [12] (dose <= 64.0 µM), “Dose-dependent-effect”. The outcome in [14] and in data set [18] was Active. Moreover, in [15], the IC50 at 72 h was found to be 4.1 µM. Further, the IC50 in data set [12] worked out at 5.9 µM.
With `O=C1CCC(/C=C/c2ccccc2)N1c1ccccc1` (racemic), the result in data set [1], in [19], in [3], in data set [7], in data set [20] and in data set [10] was Active. The result in [11] was Active. The Activity result in data set [6] is “Toxic”. Further, the concentration for half-maximal inhibition (IC50) in data set [12] was found to be 82 µM.
Turning to `CC(C)(C)c1ccc(N2C(=O)CCC2/C=C/c2ccccc2)cc1` (racemic), in data set [21], the Activity result was “No effect”.
Regarding `COc1cc(N2C(=O)CCC2c2ccc(Br)cc2)cc(OC)c1OC` (racemic), the outcome in [10] was inactive. In addition, the Activity entry in data set [21] is “No effect”.
For `COc1ccc(C2CCC(=O)N2c2cc(OC)c(OC)c(OC)c2)cc1OC` (racemic), in data set [10], the outcome was inactive. In data set [21], the Activity result is “No effect”.
Take `COc1ccc(C2CCC(=O)N2c2cccc3[nH]ccc23)cc1OC` (racemic): in data set [21], the Activity result was “No effect”.
On to `COc1ccc(N2C(=O)CCC2/C=C/c2ccc(C)cc2)cc1OC` (racemic), for which, in [22], the outcome was inactive. In addition, the outcome in data set [21] was Active.
Consider `COc1ccc(N2C(=O)CCC2c2ccc(OC)c(OC)c2)cc1` (racemic), for which the outcome in data set [21] was Active.
With `Cc1ccc(/C=C/C2CCC(=O)N2c2ccccc2)cc1` (racemic), the outcome in data set [22] was inactive. Further, in [21], the outcome was Active.
Consider `Cc1ccc([C@H]2C[C@H]3CCC(=O)N3c3ccccc32)cc1` (racemic), for which the outcome in data set [8] was inactive. The result in data set [21] was Active.
`Cc1ccccc1C1CCC(=O)N1c1ccc([N+](=O)[O-])cc1` (racemic): in [21], the Activity result is “No effect”.
The same measure, in the same setting: next, `O=C1CCC(c2c3ccccc3cc3ccccc23)N1c1ccc(C(F)(F)F)cc1` (racemic): “No effect”.

By IC50 is commonly meant the midpoint of a concentration-inhibition curve.
